Reference: ChEMBL document CHEMBL3244252, “Adriamycin analogues. 3. Synthesis of N-alkylated anthracyclines with enhanced efficacy and reduced cardiotoxicity” (J Med Chem, 1979)

Assays:
Salmonella typhimurium [1] = experiment: Toxicity in Salmonella typhimurium TA98 assessed as concentration required to cause mortality per plate; assay type: organism-based; conditions: salmonella enterica subsp. enterica serovar typhimurium
Outline: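 Ames plate test with Salmonella typhimurium tester strain TA98. Compounds were tested over ranges from 0–20 up to 0–100 µg/plate, depending on compound. The toxicity level is reported in µg/plate.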

Salmonella typhimurium [2] = experiment: Mutagenicity in Salmonella typhimurium TA98 assessed as number of revertants by Ames test in presence of microsomal activation; assay type: toxicity, organism-based; conditions: salmonella enterica subsp. enterica serovar typhimurium
Outline: (§1)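 Ames plate test using Salmonella typhimurium tester strain TA98. Compounds were tested over dose ranges of 0-20 to 0-100 µg/plate, depending on the compound, and the toxicity level per plate was noted. Mutagenicity is expressed as revertants produced per nmol of compound.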

L1210 [3] = experiment: Selectivity ratio of ED50 for inhibition of DNA synthesis in mouse L1210 cells to ED50 for inhibition of RNA synthesis in mouse L1210 cells; assay type: functional
Outline: (§2)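 L1210 leukemia cells. Drugs were first dissolved in Me2SO to a final 1% Me2SO in the assay medium. Inhibition of DNA and RNA synthesis was measured separately and reported as ED50 (50% inhibitory dose, μM). Selectivity is the ratio of the DNA ED50 to the RNA ED50.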

L1210 [4] = experiment: Inhibition of RNA synthesis in mouse L1210 cells; assay type: functional; conditions: read-out: ED50 (the source's name); outline: as §2
Salmonella typhimurium [5] = experiment: Mutagenicity in Salmonella typhimurium TA98 assessed as number of revertants by Ames test in absence of microsomal activation; assay type: toxicity, organism-based; conditions: salmonella enterica subsp. enterica serovar typhimurium; outline: as §1
L1210 [6] = experiment: Inhibition of DNA synthesis in mouse L1210 cells; assay type: functional; conditions: read-out: ED50 (the source's name); outline: as §2
Calf thymus DNA = experiment: Binding affinity to calf thymus DNA assessed as change in melting temperature; assay type: nucleic-acid assay; conditions: Bos taurus
Outline: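 Drug first dissolved in Me2SO to a final 5% Me2SO in the assay medium. DNA binding is read as the shift in DNA melting temperature (ΔTm). ΔTm below 1 is taken as insignificant binding.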

Rattus norvegicus = species on record: Rattus norvegicus; experiment: Cardiotoxicity in rat assessed as minimum cumulative cardiotoxic dose by Zbinden test; assay type: toxicity, organism-based; conditions: in vivo
Outline: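 Zbinden cardiotoxicity assay in rats. Drug was given cumulatively, with ECG monitoring. Value is the minimum total dose (mg/kg) that causes significant ECG alterations.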

P388 [7] = experiment: Antitumor activity against mouse P388 cells allografted in CDF/BDF mouse assessed as survival time at 1.56 mg/kg, ip administered as qd for 1 to 9 days relative to control; assay type: functional; conditions: route intraperitoneal
P388 [8] = experiment: Antitumor activity against mouse P388 cells allografted in CDF/BDF mouse assessed as survival time at 18 mg/kg, ip administered as qd on day 5, 9, 13; assay type: functional; conditions: route intraperitoneal
P388 [9] = experiment: Antitumor activity against mouse P388 cells allografted in CDF/BDF mouse assessed as survival time at 8 mg/kg, ip administered as qd on day 5, 9, 13; assay type: functional; conditions: route intraperitoneal
P388 [10] = experiment: Antitumor activity against mouse P388 cells allografted in CDF/BDF mouse assessed as survival time at 0.78 mg/kg, ip administered as qd for 1 to 9 days relative to control; assay type: functional; conditions: route intraperitoneal
P388 [11] = experiment: Antitumor activity against mouse P388 cells allografted in CDF/BDF mouse assessed as survival time at 12.5 mg/kg, ip administered as qd for 1 to 9 days relative to control; assay type: functional; conditions: route intraperitoneal
P388 [12] = experiment: Antitumor activity against mouse P388 cells allografted in CDF/BDF mouse assessed as survival time at 18.8 mg/kg, ip administered as qd on day 5, 9, 13; assay type: functional; conditions: route intraperitoneal
P388 [13] = experiment: Antitumor activity against mouse P388 cells allografted in CDF/BDF mouse assessed as survival time at 3.12 mg/kg, ip administered as qd for 1 to 9 days relative to control; assay type: functional; conditions: route intraperitoneal
P388 [14] = experiment: Antitumor activity against mouse P388 cells allografted in CDF/BDF mouse assessed as survival time at 3.13 mg/kg, ip administered as qd for 1 to 9 days relative to control; assay type: functional; conditions: route intraperitoneal
P388 [15] = experiment: Antitumor activity against mouse P388 cells allografted in CDF/BDF mouse assessed as survival time at 6.25 mg/kg, ip administered as qd for 1 to 9 days relative to control; assay type: functional; conditions: route intraperitoneal
P388 [16] = experiment: Antitumor activity against mouse P388 cells allografted in CDF/BDF mouse assessed as survival time at 25 mg/kg, ip administered as qd on day 5, 9, 13; assay type: functional; conditions: route intraperitoneal
P388 [17] = experiment: Antitumor activity against ip dosed mouse P388 cells allografted in CDF/BDF mouse assessed as survival time administered as qd for 1 to 9 days relative to control; assay type: functional
P388 [18] = experiment: Antitumor activity against mouse P388 cells allografted in CDF/BDF mouse assessed as survival time at 37.5 mg/kg, ip administered as qd on day 5, 9, 13; assay type: functional; conditions: route intraperitoneal
P388 [19] = experiment: Antitumor activity against mouse P388 cells allografted in CDF/BDF mouse assessed as survival time at 4 mg/kg, ip administered as qd for 1 to 9 days relative to control; assay type: functional; conditions: route intraperitoneal
P388 [20] = experiment: Antitumor activity against mouse P388 cells allografted in CDF/BDF mouse assessed as survival time at 25 mg/kg, ip administered as qd for 1 to 9 days relative to control; assay type: functional; conditions: route intraperitoneal
[21] = Aqueous solubility of the compound using 10% propylene glycol vehicle; assay type: physicochemical; conditions: 10% propylene glycol in water
[22] = Aqueous solubility of the compound; assay type: physicochemical; conditions: water

Row | SMILES | Activity (Salmonella typhimurium [2]) | Ratio ED50 (L1210 [3]) | EC50 (L1210 [4]) | Activity (Salmonella typhimurium [5]) | EC50 (L1210 [6]) | ΔTm (Calf thymus DNA) | also measured
1 | COc1cccc2c1C(=O)c1c(O)c3c(c(O)c1C2=O)C[C@@](O)(C(=O)CO)C[C@@H]3O[C@H]1C[C@H](N(C)C)[C@H](O)[C@H](C)O1.Cl | 1 nmol⁻¹ | 5.2 | 120 nM | Non-toxic | 620 nM | 17.5 °C | Activity (Salmonella typhimurium [1]): 20 µg; MTC (Rattus norvegicus): 6 mg/kg
2 | COc1cccc2c1C(=O)c1c(O)c3c(c(O)c1C2=O)C[C@@](O)(C(O)CO)C[C@@H]3O[C@H]1C[C@H](N2CCCCC2)[C@H](O)[C@H](C)O1.Cl (some centres not stated) |  | 7.2 | 100 nM |  | 720 nM | 12.5 °C | T/C (P388 [7]): 157%; T/C (P388 [8]): 143%
3 | COc1cccc2c1C(=O)c1c(O)c3c(c(O)c1C2=O)C[C@@](O)(C(C)=O)C[C@@H]3O[C@H]1C[C@H](N)[C@H](O)[C@H](C)O1 [DAUNORUBICIN] | 100 nmol⁻¹ |  | 330 nM |  | 660 nM |  | Activity (Salmonella typhimurium [1]): 5 µg; T/C (P388 [9]): 132%; MTC (Rattus norvegicus): 14 mg/kg; T/C (P388 [10]): 160%
4 | COc1cccc2c1C(=O)c1c(O)c3c(c(O)c1C2=O)C[C@@](O)(C(C)=O)C[C@@H]3O[C@H]1C[C@H](NC(C)C)[C@H](O)[C@H](C)O1.Cl |  | 3.4 | 320 nM |  | 1100 nM | 10.6 °C | T/C (P388 [11]): 199%
5 | COc1cccc2c1C(=O)c1c(O)c3c(c(O)c1C2=O)C[C@@](O)(C(C)=O)C[C@@H]3O[C@H]1C[C@H](N(C)C)[C@H](O)[C@H](C)O1.Cl | 0 nmol⁻¹ | 10.4 | 64 nM | Non-toxic | 670 nM |  | Activity (Salmonella typhimurium [1]): 20 µg; MTC (Rattus norvegicus): 11 mg/kg
6 | COc1cccc2c1C(=O)c1c(O)c3c(c(O)c1C2=O)C[C@@](O)(C(=O)CO)C[C@@H]3O[C@H]1C[C@H](N)[C@H](O)[C@H](C)O1 [DOXORUBICIN] |  | 2.6 | 580 nM |  | 1500 nM | 13.4 °C | T/C (P388 [9]): 159%; MTC (Rattus norvegicus): 11 mg/kg; T/C (P388 [10]): 197%
7 | COc1cccc2c1C(=O)c1c(O)c3c(c(O)c1C2=O)C[C@@](O)(C(C)=O)C[C@@H]3O[C@H]1C[C@H](NCc2ccccc2)[C@H](O)[C@H](C)O1.Cl | 0.5 nmol⁻¹ | 9.4 | 170 nM | Non-toxic | 1600 nM | 10.2 °C | T/C (P388 [12]): 184%; T/C (P388 [13]): 185%
8 | CCN(CC)[C@H]1C[C@H](O[C@H]2C[C@](O)(C(=O)CO)Cc3c(O)c4c(c(O)c32)C(=O)c2c(OC)cccc2C4=O)O[C@@H](C)[C@H]1O.Cl |  | 3.3 | 210 nM |  | 700 nM | 14.6 °C | T/C (P388 [14]): 171%
9 | COc1cccc2c1C(=O)c1c(O)c3c(c(O)c1C2=O)C[C@@](O)(C(=O)CO)C[C@@H]3O[C@H]1C[C@H](N2CCCCC2)[C@H](O)[C@H](C)O1.Cl | 1 nmol⁻¹ | 17.5 | 40 nM | Non-toxic | 700 nM | 15.4 °C | Activity (Salmonella typhimurium [1]): 20 µg; T/C (P388 [14]): 190%
10 | COc1cccc2c1C(=O)c1c(O)c3c(c(O)c1C2=O)C[C@@](O)(C(=O)CO)C[C@@H]3O[C@H]1C[C@H](N(Cc2ccccc2)Cc2ccccc2)[C@H](O)[C@H](C)O1.Cl |  | 22.8 | 4800 nM |  | 110000 nM | 0 °C | T/C (P388 [15]): 175%
11 | COc1cccc2c1C(=O)c1c(O)c3c(c(O)c1C2=O)C[C@@](O)(C(C)O)C[C@@H]3O[C@H]1C[C@H](N(Cc2ccccc2)Cc2ccccc2)[C@H](O)[C@H](C)O1.Cl (some centres not stated) | 0.5 nmol⁻¹ | 29.1 | 7600 nM | Non-toxic | 220000 nM | 0.6 °C | T/C (P388 [11]): 231%; T/C (P388 [16]): 183%
12 | CCCCCCCCCCN(CCCCCCCCCC)[C@H]1C[C@H](O[C@H]2C[C@](O)(C(C)=O)Cc3c(O)c4c(c(O)c32)C(=O)c2c(OC)cccc2C4=O)O[C@@H](C)[C@H]1O.Cl |  | 2.1 | 130000 nM |  | 280000 nM | 0.1 °C | T/C (P388 [17]): <125%
13 | CCCCCCCCCCN[C@H]1C[C@H](O[C@H]2C[C@](O)(C(C)=O)Cc3c(O)c4c(c(O)c32)C(=O)c2c(OC)cccc2C4=O)O[C@@H](C)[C@H]1O.Cl |  | 1.3 | 2600 nM |  | 3300 nM | 7 °C | T/C (P388 [17]): <125%
14 | COc1cccc2c1C(=O)c1c(O)c3c(c(O)c1C2=O)C[C@@](O)(C(O)CO)C[C@@H]3O[C@H]1C[C@H](NCc2ccccc2)[C@H](O)[C@H](C)O1.Cl (some centres not stated) |  | 4.8 | 290 nM |  | 1400 nM | 7.6 °C | T/C (P388 [7]): 176%; T/C (P388 [18]): 135%
15 | COc1cccc2c1C(=O)c1c(O)c3c(c(O)c1C2=O)C[C@@](O)(C(C)O)C[C@@H]3O[C@H]1C[C@H](NCc2ccccc2)[C@H](O)[C@H](C)O1.Cl (some centres not stated) |  | 5.3 | 320 nM |  | 1700 nM | 6.25 °C | T/C (P388 [15]): 221%
16 | COc1cccc2c1C(=O)c1c(O)c3c(c(O)c1C2=O)C[C@@](O)(C(=O)CO)C[C@@H]3O[C@H]1C[C@H](NCc2ccccc2)[C@H](O)[C@H](C)O1.Cl |  | 7.2 | 90 nM |  | 650 nM | 11.3 °C | T/C (P388 [14]): 185%; T/C (P388 [12]): 190%
17 | CCN(CC)[C@H]1C[C@H](O[C@H]2C[C@](O)(C(C)=O)Cc3c(O)c4c(c(O)c32)C(=O)c2c(OC)cccc2C4=O)O[C@@H](C)[C@H]1O.Cl |  | 5.2 | 130 nM |  | 670 nM | 13.6 °C | T/C (P388 [19]): 178%
18 | COc1cccc2c1C(=O)c1c(O)c3c(c(O)c1C2=O)C[C@@](O)(C(C)=O)C[C@@H]3O[C@H]1C[C@H](N(Cc2ccccc2)Cc2ccccc2)[C@H](O)[C@H](C)O1.Cl | 0.5 nmol⁻¹ | >10 | 10000 nM | Non-toxic | > 100000 nM | 1.35 °C | T/C (P388 [20]): 259%; solubility [21]: > 36000 µg/mL; MTC (Rattus norvegicus): 125 mg/kg; solubility [22]: 200 µg/mL; T/C (P388 [18]): 209%
